In ChEMBL document CHEMBL1123857, “Pyridonecarboxylic acids as antibacterial agents. 9. Synthesis and antibacterial activity of 1-substituted 6-fluoro-1,4-dihydro-4-oxo-7-(4-pyridyl)-1,8-naphthyridine-3-carboxylic acids” (1987):
≈ marks a conversion by molar mass, not a printed value.

Tests used:
Escherichia coli [1] = experiment: Compound was tested in vitro for antibacterial activity against the microbial strain Escherichia coli NIHJ JC-2.; assay type: functional
Mus musculus [2] = species on record: Mus musculus; experiment: Antibacterial activity (oral efficacy) against systemic infections due to Staphylococcus aureus 50774 microbial strains in mice was determined; assay type: functional
In short: (§1)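 Male Std-ddY mice (20 ± 2 g), in groups of 10 or more, were infected with S. aureus 50774 (iv, 5×10^8 cells), E. coli P-5101 (ip, 9×10^6 cells) or P. aeruginosa 12 (ip, 4×10^3 cells). Compounds were suspended in 0.2% sodium (carboxymethyl)cellulose and dosed orally at 0 and 6 h postinfection. Survival was scored at 2 weeks for S. aureus and at 1 week for the others.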

Mus musculus [3] = experiment: Antibacterial activity against Escherichia coli P-5101 microbial strains in mice was determined expressed as ED50 (mg/kg); assay type: functional; in short: as §1
Mus musculus [4] = experiment: Antibacterial activity against Pseudomonas aeruginosa 12 microbial strains in mice was determined expressed as ED50 (mg/kg); assay type: functional; in short: as §1
Pseudomonas aeruginosa [5] = experiment: Compound was tested in vitro for antibacterial activity against the microbial strain Pseudomonas aeruginosa 12.; assay type: functional
Staphylococcus aureus [6] = experiment: Compound was tested in vitro for antibacterial activity against the microbial strain Staphylococcus aureus 209P JC-1.; assay type: functional
Escherichia coli [7] = experiment: Antibacterial activity against Escherichia coli P-5101 microbial strains; was determined expressed as MIC
Pseudomonas aeruginosa [8] = experiment: Antibacterial activity against Pseudomonas aeruginosa 12 microbial strains; was determined expressed as MIC
Staphylococcus aureus [9] = experiment: Antibacterial activity against Staphylococcus aureus 50774 microbial strains; was determined expressed as MIC
Pseudomonas aeruginosa [10] = experiment: Compound was tested in vitro for antibacterial activity against the microbial strainP. aeruginosa 12.; assay type: functional
In short: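 MIC (µg/mL) was determined by twofold agar dilution on Mueller-Hinton agar at pH 7.4. Inocula were about 10⁶ CFU. Growth was read after 20 h incubation at 37 °C.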

Escherichia coli [11] = experiment: Antibacterial activity against Escherichia coli P-5101 microbial strains was determined expressed as MIC
Staphylococcus aureus [12] = experiment: Antibacterial activity against Staphylococcus aureus 50774 microbial strains; was determined expressed as MIC; remark: listed apart in the source

Compound	MIC (Escherichia coli [1])	MIC (Pseudomonas aeruginosa [5])	MIC (Staphylococcus aureus [6])	MIC (Pseudomonas aeruginosa [8])	MIC (Escherichia coli [11])	MIC (Staphylococcus aureus [12])	ED50 (Mus musculus [2])	ED50 (Mus musculus [3])	ED50 (Mus musculus [4])	MIC (Escherichia coli [7])	MIC (Staphylococcus aureus [9])	MIC (Pseudomonas aeruginosa [10])
CCn1cc(C(=O)O)c(=O)c2cc(F)c(N3CCNCC3)nc21 [ENOXACIN]	0.2 µg/mL (≈ 0.624 µM)	0.78 µg/mL (≈ 2.44 µM)	0.78 µg/mL (≈ 2.44 µM)	0.78 µg/mL (≈ 2.44 µM)	–	–	10 mg/kg	1.9 mg/kg	9 mg/kg	0.1 µg/mL (≈ 0.312 µM)	0.78 µg/mL (≈ 2.44 µM)	–
CCn1cc(C(=O)O)c(=O)c2ccc(N3CCNCC3)nc21	6.25 µg/mL (≈ 20.7 µM)	–	12.5 µg/mL (≈ 41.3 µM)	–	–	–	–	–	–	–	–	12.5 µg/mL (≈ 41.3 µM)
CCn1cc(C(=O)O)c(=O)c2ccc(-c3ccncc3)cc21 [ROSOXACIN]	0.39 µg/mL (≈ 1.33 µM)	3.13 µg/mL (≈ 10.6 µM)	0.78 µg/mL (≈ 2.65 µM)	3.13 µg/mL (≈ 10.6 µM)	0.2 µg/mL (≈ 0.68 µM)	0.39 µg/mL (≈ 1.33 µM)	6.8 mg/kg	7.3 mg/kg	29.2 mg/kg	–	–	–
CCn1cc(C(=O)O)c(=O)c2ccc(-c3ccncc3)nc21	0.78 µg/mL (≈ 2.64 µM)	12.5 µg/mL (≈ 42.3 µM)	1.56 µg/mL (≈ 5.28 µM)	–	–	–	–	–	–	–	–	–
C=Cn1cc(C(=O)O)c(=O)c2cc(F)c(-c3ccncc3)nc21	0.78 µg/mL (≈ 2.51 µM)	6.25 µg/mL (≈ 20.1 µM)	1.56 µg/mL (≈ 5.01 µM)	–	–	–	–	–	–	–	–	–
O=C(O)c1cn(CCO)c2nc(-c3ccncc3)c(F)cc2c1=O	1.56 µg/mL (≈ 4.74 µM)	50 µg/mL (≈ 152 µM)	50 µg/mL (≈ 152 µM)	–	–	–	–	–	–	–	–	–
CCn1cc(C(=O)O)c(=O)c2cc(F)c(-c3ccncc3)nc21	0.2 µg/mL (≈ 0.638 µM)	3.13 µg/mL (≈ 9.99 µM)	0.39 µg/mL (≈ 1.24 µM)	–	–	–	–	–	–	–	–	–

Further compounds by falling MIC (Escherichia coli [1]), results first:

MIC (Escherichia coli [1])	MIC (Pseudomonas aeruginosa [5])	MIC (Staphylococcus aureus [6])	MIC (Pseudomonas aeruginosa [8])	MIC (Escherichia coli [11])	MIC (Staphylococcus aureus [12])	Compound	ED50 (Mus musculus [2])	ED50 (Mus musculus [3])	ED50 (Mus musculus [4])	MIC (Escherichia coli [7])	MIC (Staphylococcus aureus [9])	MIC (Pseudomonas aeruginosa [10])
0.2 µg/mL (≈ 0.591 µM)	0.78 µg/mL (≈ 2.31 µM)	0.39 µg/mL (≈ 1.15 µM)	–	–	–	O=C(O)c1cn(CCF)c2nc(N3CCNCC3)c(F)cc2c1=O	–	–	–	–	–	–
0.2 µg/mL (≈ 0.604 µM)	1.56 µg/mL (≈ 4.71 µM)	0.39 µg/mL (≈ 1.18 µM)	1.56 µg/mL (≈ 4.71 µM)	0.1 µg/mL (≈ 0.302 µM)	0.39 µg/mL (≈ 1.18 µM)	O=C(O)c1cn(CCF)c2nc(-c3ccncc3)c(F)cc2c1=O	3.37 mg/kg	4.91 mg/kg	14.9 mg/kg	–	–	–
0.1 µg/mL (≈ 0.307 µM)	0.78 µg/mL (≈ 2.4 µM)	0.2 µg/mL (≈ 0.615 µM)	0.78 µg/mL (≈ 2.4 µM)	0.05 µg/mL (≈ 0.154 µM)	0.1 µg/mL (≈ 0.307 µM)	O=C(O)c1cn(C2CC2)c2nc(-c3ccncc3)c(F)cc2c1=O	5.43 mg/kg	4.48 mg/kg	15 mg/kg	–	–	–
0.1 µg/mL (≈ 0.314 µM)	0.39 µg/mL (≈ 1.23 µM)	1.56 µg/mL (≈ 4.9 µM)	–	–	–	C=Cn1cc(C(=O)O)c(=O)c2cc(F)c(N3CCNCC3)nc21	–	–	–	–	–	–
